The list is not random: actives were taken first. Their share in the collection is about 4.1%.
KCNQ1 block: human KCNQ1 channel inhibition. P51787. CHO-K1 KCNQ1, FluxOR thallium flux fluorescence; hits give high values. B-score at 10 µM. hit rate 1.3% among 310,000;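 active = compounds whose thallium flux B-score, printed positive for inhibition, exceeds three library SD while starting fluorescence stays within three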;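 note: channel opened by potassium depolarization with thallium stimulus after 20 min compound exposure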
KCNK3 inh: human KCNK3 channel inhibition, primary screen; hit rate 0.84% among 340,000; AID 602410; B-score at 10 µM; CHO-KCNK3 thallium flux, FluxOR fluorescence; hits give low values; O14649;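 active = B-score under library mean minus 4 SD, starting fluorescence ratio at most library mean plus 5 SD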;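 note: more negative B-score means stronger inhibition of thallium flux through KCNK3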
KCNQ1 pot: potentiates or activates the human KCNQ1 potassium channel. CHO-K1 KCNQ1, thallium flux FluxOR fluorescence; hits give high values. P51787. AID 2648. B-score at 10 µM. hit rate 0.35% among 310,000;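 active = fluorescence ratio B-score, a plate-corrected score, at least three library SD, with initial intensity B-score within 5 SD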
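Doses: Single concentration per compound, DMSO matched to controls | Test system: KCNQ1-transfected CHO-K1 cells | Timing: 90 min dye loading and 20 min compound exposure, both at room temperature | Measured by: Kinetic FluxOR thallium fluorescence, 10-s 1-Hz baseline, 110-s post-stimulus read | Medium: Assay buffer with matched DMSO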
KCNK9 inh: human KCNK9 channel inhibition; HEK293 KCNK9, FluxOR thallium flux fluorescence; hits give low values; B-score at 10 µM; hit rate 1.2% among 310,000; Q9NPC2; AID 488922;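 active = ratio B-score over 3 SD below the library mean, with starting fluorescence within 5 SD of its mean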;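 note: negative B-score means less thallium flux so channel inhibition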
Target sequence (Q9NPC2 whole entry, looked up): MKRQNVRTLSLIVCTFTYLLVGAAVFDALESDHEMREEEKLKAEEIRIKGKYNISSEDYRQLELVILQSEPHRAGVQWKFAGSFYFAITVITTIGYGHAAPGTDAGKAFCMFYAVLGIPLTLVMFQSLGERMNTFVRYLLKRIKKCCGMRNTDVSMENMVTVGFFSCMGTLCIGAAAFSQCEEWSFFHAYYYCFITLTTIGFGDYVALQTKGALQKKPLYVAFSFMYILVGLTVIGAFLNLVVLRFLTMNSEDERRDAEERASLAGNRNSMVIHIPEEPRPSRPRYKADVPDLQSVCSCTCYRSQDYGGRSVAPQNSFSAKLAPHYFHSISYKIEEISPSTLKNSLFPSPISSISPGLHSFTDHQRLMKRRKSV
Cl transport mod: modulates chloride dependent transport by human KCC2 | B-score of Tl+ flux slope (higher = more flux/activation; lower = inhibition) at 10 µM | Q9H2X9 | hit rate 2.2% among 190,000 | KCC2 cells, thallium flux FluoZin-2 fluorescence | AID 1456;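 active = thallium flux slope and its plate-corrected score both differing from the plate sample mean at a set confidence after two filtering rounds, in either direction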;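 note: slope of fluorescence scaled to starting intensity during 10 to 20 s after thallium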
hERG rescue: hERG (human) protection from proarrhythmic block. CHO-hERG, FluxOR thallium flux, dofetilide IC70 present. Q12809. activation (rescue from dofetilide block), less the hit threshold, % at 10 µM. hit rate 0.51% among 310,000;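 active = activation above the mean of controls blocked by dofetilide plus 5 SD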;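 note: thallium influx through hERG after potassium depolarization seen as dye fluorescence rise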
The depositor's hits bear a star; i = inactive; · = no result shown.

SMILES	KCNQ1 block	KCNK3 inh	KCNQ1 pot	KCNK9 inh	Cl transport mod	hERG rescue
COc1ccccc1C(=O)Nc1ccc2[nH]ncc2c1	i	i	9*	i	·	0.0
CC(=O)Nc1ccc2c(c1)C(N1CC3CCC(CC3)C1)c1ccccc1-2 (centres undefined)	·	-10.5*	·	·	·	·
Cc1nc(N2CCCCC2C)c2c(C)c(C(=O)Nc3cccc(C(F)(F)F)c3)sc2n1 (centres undefined)	7*	i	i	i	1.67	-9.7
Cc1cccc(CC(C)NC(=O)c2cc(COc3ccc(C)c(C)c3)on2)n1 (centres undefined)	i	i	i	i	·	-14.2
NC(=O)N/N=C/c1ccc2cccc(OCc3ccccc3)c2n1	i	i	i	i	0.15	-8.0
CC1CCCC(C)N1CCCNC(=O)C(=O)Nc1ccc2nc3n(c(=O)c2c1)CCCCC3 (centres undefined)	i	i	i	i	·	-9.7
CCN(CC(=O)Nc1c(F)cccc1F)C(=O)c1ccc(C(F)(F)F)cc1	i	i	i	-7.89*	·	-1.4
CN(CC(=O)Nc1ccc(Cl)c(Cl)c1)C(=O)C1CCCC1	·	i	·	·	·	·
O=C(NCCCN1CCOCC1)c1cc2c([nH]c3ccccc32)c(-c2cccc(Br)c2)n1	8*	i	i	i	·	-30.4
COc1ccc(-c2cn(-c3ccc(OC)cc3)c3[n+]2-c2ccccc2CC3)cc1	6*	i	i	i	-1.66	-18.5
C/C(=N\NC(=O)c1ccc(Cn2cc(Br)cn2)o1)c1ccc(NC(=O)c2ccoc2C)cc1	10*	i	i	i	·	-7.3
COc1ccc(Cl)cc1S(=O)(=O)N1CCN=C1C	i	i	i	i	·	-6.5
O=C(CSc1ccc2ccccc2c1)N1CCN(c2ccc(O)cc2)CC1	i	i	i	i	-1.05	-2.4
Cc1ccc(OCCOCCn2cnc3ccccc3c2=O)cc1C	i	·	i	i	0.056	-3.9
O=C(c1ccccc1)C(Nc1ccccn1)c1ccccc1 (centres undefined)	i	i	i	-7.05*	0.752	-13.4
CCC/C(O)=C1\C(=O)CC(C)(C)CC1=NCc1ccccc1	i	i	i	i	-2.16	-10.6
CCC(=O)NC(Nc1sc2c(c1C(=O)OC)CCC2)C(Cl)(Cl)Cl (centres undefined)	i	i	i	i	-1.21	-6.3
N#Cc1ccc(Nc2nc(-c3ccc(O)cc3O)cs2)cc1C(F)(F)F	·	i	·	·	·	·
COc1ccc2c(c1)OC[C@H]1[C@H]2N2C(=O)CN(Cc3ccco3)C(=O)[C@@]2(C)[C@H]1c1ccccc1	·	i	·	·	·	·
CSC(=S)N/N=C/c1ccccc1	i	i	35*	i	170*	10.6*
CCc1ccc(NC2=CC(=O)CC(c3ccco3)C2)cc1 (centres undefined)	i	i	i	-7.01*	-1.14	-6.7
COc1ccccc1N1CCN(S(=O)(=O)CCNC(=O)CCCc2ccccc2)CC1	i	i	i	i	·	-15.3
CCC(C)Sc1cccc(-c2nc3ccc(C)cn3c2NCc2ccccc2)c1 (centres undefined)	7*	i	i	i	·	-29.0
Cc1cc(C(=O)N/N=C/c2ccc(OCc3ccccc3)cc2)c(C)o1	i	i	i	i	·	-1.1
Cn1c(=O)cc(SCC(=O)N2CCN(c3ccccc3)CC2)c2ccccc21	i	i	i	i	·	-10.7
COc1cc(C=C(c2nc3ccccc3s2)c2nc3ccccc3s2)ccc1O	6*	i	i	i	-1.68	-14.4
COc1ccc(Cc2nnc(NC(=O)Nc3ccc(F)cc3)s2)cc1	i	i	i	i	·	-10.4
COc1ccccc1N1N=C(c2ccc([N+](=O)[O-])cc2)CC1c1ccccc1 (centres undefined)	12*	i	i	i	·	-14.2
COc1ccc(OC)c(S(=O)(=O)N2CCC(NC(=O)c3ccccc3)CC2)c1	i	i	i	-7.26*	·	-4.6
